Screens from PubChem.
CXCR6 inh: CXCR6 receptor inhibitors, primary screen, cell-based, beta-arrestin, luminescence, CHO-K1 PathHunter, 1536-well; C-X-C chemokine receptor type 6 (Homo sapiens), O00574; inhibition, % at 20 µM; 360,000 tested, 0.36% active; AID 602244, 2012; in the data active means inhibition above about 34%, passing the limit was not always enough;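 further: antagonist mode with CXCL16 agonist at 10 nM final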
Target sequence (O00574 whole entry, looked up): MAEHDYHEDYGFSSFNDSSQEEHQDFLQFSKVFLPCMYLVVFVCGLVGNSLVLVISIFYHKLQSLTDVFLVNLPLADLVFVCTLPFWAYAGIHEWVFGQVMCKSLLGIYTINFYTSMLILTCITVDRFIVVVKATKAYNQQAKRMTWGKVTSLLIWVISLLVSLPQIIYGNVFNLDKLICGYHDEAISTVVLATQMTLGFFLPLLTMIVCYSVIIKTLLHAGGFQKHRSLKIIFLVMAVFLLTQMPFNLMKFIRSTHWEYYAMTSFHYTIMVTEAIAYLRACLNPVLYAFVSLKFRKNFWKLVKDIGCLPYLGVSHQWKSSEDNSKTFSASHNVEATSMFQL
CCR6 antagonist: CCR6 receptor antagonists, primary screen, cell-based, CHO-K1, luminescence, beta-arrestin, uHTS; C-C chemokine receptor type 6 (Homo sapiens), P51684; CHO-K1 CCR6 PathHunter beta-arrestin, CCL20-stimulated; inhibition, % at 20 µM; 340,000 tested, 0.49% active; AID 493098, 2011;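 active means compounds whose inhibition of the agonist-driven luminescence signal at 20 µM reaches about 50%, limit read from the data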;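 further: cells stimulated with CCL20 at 14 nM final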
APJ antagonist: antagonists of human apelin receptor APJ, primary screen, CHO-K1 cells, beta-arrestin complementation, luminescence | P35414 | inhibition, % at 20 µM | 330,000 tested, 0.32% active | AID 2521, 2010;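 active means inhibition above about 40% at 20 µM, limit read from the data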;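 further: cells challenged with 10 nM apelin-13 agonist together with compound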
EBI2 block: EBI2 receptor antagonists, beta-arrestin recruitment, primary screen, cell-based, luminescence, 7a,25-OHC stimulation, uHTS. G-protein coupled receptor 183 (Homo sapiens), P32249. 7a,25-OHC stimulated. inhibition, % at 5 µM. 360,000 tested, 0.81% active. AID 651636, 2012; in the data active means inhibition above about 38%;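 further: enzyme fragment complementation signal reports receptor beta-arrestin coupling in cells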
APJ agonist: agonists of human apelin receptor APJ, primary screen, CHO-K1 cells, PathHunter beta-arrestin, luminescence | P35414 | 0% DMSO wells, 100% apelin | activation, % at 20 µM | 330,000 tested, 0.11% active | AID 2520, 2010;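 active means activation more than six SD over the plate average, tested at 20 µM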
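Test system – PathHunter CHO-K1 APJ (AGTRL-1) beta-arrestin reporter cells · Input – 1000 cells/well · Compound – single test compound dose, 20 µM final, 1% DMSO · Times – compound stimulation 90 min at 25 °C, detection 60 min · Technique – beta-gal luminescence · Read-out basis – APJ–arrestin association signal · Control set – negative DMSO alone, positive Apelin-13 at 10 nM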
CXCR6 confirm: CXCR6 receptor antagonists, confirmation, cell-based, single concentration, beta-arrestin, luminescence | shares compounds with CXCR6 inh | CHO-K1 CXCR6 PathHunter beta-arrestin | inhibition, % at 20 µM | 700 tested, 65% active | AID 602409, 2012;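 active means mean inhibition over four retests above 40%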;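 further: receptor stimulated with 10 nM CXCL16 agonist; beta-galactosidase fragment complementation upon beta-arrestin recruitment to receptor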
Hits are given with their value; n = inactive; x = not tested or not shown. Only some compounds are listed: those with a hit (about 1.5% of all), similar ones and a draw of the others.

SMILES	CXCR6 inh	CCR6 antagonist	APJ antagonist	EBI2 block	APJ agonist	CXCR6 confirm
O=C1CC(Sc2nnnn2-c2ccccc2)C(=O)N1c1cccc(Cl)c1 (stereo unspecified)	94	x	n	n	n	59
C=CC[C@H](CC(=O)N(CCO)Cc1ccccc1)C(=O)NC[C@H](OC(=O)[C@@H](CC=C)Cc1ccc(F)cc1)c1ccccc1	48	n	n	n	n	n
CCCCn1c(N)c(C(=S)NC(=O)CC(C)(C)C)c(=O)n(C)c1=O	39	x	n	n	n	n
O=S(=O)(NCCOc1ccccc1Cl)c1ccc2oc3ccccc3c2c1	n	n	n	n	n	x
CCC(=O)N1N=C(c2ccc(NS(C)(=O)=O)cc2)CC1c1ccc(N(C)C)cc1 (stereo unspecified)	n	n	n	n	n	x
Cc1ccc(S(=O)(=O)N2C(=O)CCC2C(=O)O/N=C(\N)c2ccccc2)cc1 (stereo unspecified)	n	n	n	n	n	x
N#CC1=C(N)C2=CCCC[C@H]2[C@H](c2ccccc2)C1(C#N)C#N	n	n	n	n	n	x
CC[N+]1(C)CCC(O)(/C=C/c2ccccc2)C(C(=O)/C=C/c2ccccc2)C1 (stereo unspecified)	40.4	63.4	x	n	x	67.6
Cc1ccccc1CS(=O)(=O)c1nnc([C@H](Cc2ccccc2)NC(=O)OC(C)(C)C)o1	64	89	n	n	n	58
CC1CCC2(CC1)NC(=O)N(CC(=O)N1c3ccccc3CC1C)C2=O (stereo unspecified)	n	n	n	n	n	x
COc1ccc(NC(=S)N(CCc2c(C)[nH]c3ccccc23)Cc2cccnc2)cc1	37	n	n	n	n	n
CCOC(=O)N1CCN(C(=O)c2cccn3c(=O)c4cc(Cl)ccc4nc23)CC1	n	n	n	n	n	x
COc1ccc(/C=C/C(=O)c2ccc(Cl)s2)cc1O	n	n	n	n	n	x
Cc1cccc(C2=NNC(=O)C(c3ccc(Cl)cc3)C2)c1 (stereo unspecified)	n	n	n	n	n	x
O=C(NCCCN1CCOCC1)c1cc2c(s1)CSC2	44	n	n	n	n	n
O=C(c1ccc2nc[nH]c2c1)N1CCN(c2cccc(C(F)(F)F)c2)CC1	n	n	n	n	n	x
O=c1[nH]c(CN2CCCCC2)nc2ccccc12	n	n	n	n	n	x
O=C(c1ccc(Br)s1)N1CCN(c2ncccn2)CC1	41.4	n	n	n	n	n
CCS(=O)(=O)c1ccc(OC)c(N=Nc2ccc(O)c3ncccc23)c1	n	n	n	n	n	x
CC1(O)N(CCC(=O)Nc2cccc(F)c2)C(=O)OC12CCCCC2 (stereo unspecified)	n	n	n	n	n	x
Cc1cccc(Cc2cnc(N3C(=N)SC(c4ccccc4)C3=O)s2)c1 (stereo unspecified)	n	n	n	n	n	x
COc1cccc(C(=O)NC(=S)N2CCN(c3ccc(C(F)(F)F)cc3[N+](=O)[O-])CC2)c1	48.5	x	n	n	n	48.9
NC[C@H](Cc1ccccc1)NCCCCC1CCCCC1	n	n	n	n	n	x
O=C(CCCC(=O)OCC(=O)c1ccc(F)cc1)Nc1cc(C(F)(F)F)ccc1Cl	n	n	n	n	n	x
Cc1cccc(NC(=O)CCC(=O)N/N=C/c2ccco2)c1	78	n	n	n	n	n
O=C(NNc1ccc(C(F)(F)F)cc1[N+](=O)[O-])c1ccc(NS(=O)(=O)c2ccc(F)cc2)cc1	48	58	x	n	x	n
O=C(c1cc2cc(F)ccc2[nH]1)N1CCc2ccccc2C1	n	n	n	n	n	x
Cc1cccc(C(=O)NCC(=O)N2CCCC2)c1	40	n	n	n	n	n
Cc1[nH]n(-c2ccccc2)c(=S)c1C=NCCCN=Cc1c(C)[nH]n(-c2ccccc2)c1=S	54	74	n	n	n	74
